Assay results published in ChEMBL document CHEMBL2146438, “Radiolabeled cyclosaligenyl monophosphates of 5-iodo-2'-deoxyuridine, 5-iodo-3'-fluoro-2',3'-dideoxyuridine, and 3'-fluorothymidine for molecular radiotherapy of cancer: synthesis and biological evaluation” (J Med Chem, 2012).
Activity calls are given as the source filed them. The calls are words filed in the database; no cut-off is given here.

biological target: Cholinesterase (Homo sapiens, UniProt P06276); assay: Inhibition of human BChE after 30 mins by microplate reader method; settings: not given
Sequence (P06276 whole entry): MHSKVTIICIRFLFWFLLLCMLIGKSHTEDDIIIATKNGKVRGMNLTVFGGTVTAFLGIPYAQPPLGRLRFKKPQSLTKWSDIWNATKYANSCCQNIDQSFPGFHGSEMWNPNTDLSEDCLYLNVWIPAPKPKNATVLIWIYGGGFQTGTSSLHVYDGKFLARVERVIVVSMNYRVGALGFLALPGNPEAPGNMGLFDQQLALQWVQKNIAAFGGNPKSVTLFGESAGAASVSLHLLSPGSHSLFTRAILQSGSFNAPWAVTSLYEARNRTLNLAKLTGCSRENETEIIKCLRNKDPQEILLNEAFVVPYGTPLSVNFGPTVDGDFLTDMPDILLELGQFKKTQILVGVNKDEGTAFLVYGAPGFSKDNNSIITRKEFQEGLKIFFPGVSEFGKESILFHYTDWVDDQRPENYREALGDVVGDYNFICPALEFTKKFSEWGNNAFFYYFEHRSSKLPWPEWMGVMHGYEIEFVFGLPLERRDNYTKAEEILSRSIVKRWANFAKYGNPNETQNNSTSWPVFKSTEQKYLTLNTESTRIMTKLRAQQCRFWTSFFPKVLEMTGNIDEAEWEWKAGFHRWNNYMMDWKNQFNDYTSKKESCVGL

Compound	IC50 [nM]
O=c1[nH]c(=O)n([C@H]2C[C@H](O)[C@@H](COP3(=O)OCc4ccccc4O3)O2)cc1I (stereo in doubt; form 2)	9.2
O=c1[nH]c(=O)n([C@H]2C[C@H](O)[C@@H](COP3(=O)OCc4ccccc4O3)O2)cc1I (stereo in doubt; form 1)	1280
Cc1cn([C@H]2C[C@H](F)[C@@H](COP3(=O)OCc4c(F)c(C(C)(C)C)cc(C(C)(C)C)c4O3)O2)c(=O)[nH]c1=O (stereo in doubt; form 1)	203
Cc1cn([C@H]2C[C@H](O)[C@@H](COP3(=O)OCc4c(F)c(C(C)(C)C)cc(C(C)(C)C)c4O3)O2)c(=O)[nH]c1=O (stereo in doubt; form 2)	376
CC(C)(C)c1cc(C(C)(C)C)c2c(c1F)COP(=O)(OC[C@H]1O[C@@H](n3cc(I)c(=O)[nH]c3=O)C[C@@H]1O)O2 (stereo in doubt; form 3)	1140

test system: Nucleic Acid; assay: Binding affinity to human U87MG cell DNA at 19.6 kBq/mL after 40 hrs by gamma counting; format: nucleic-acid assay; settings: U-87MG ATCC, tested as the 125I-labelled form
Outline: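 U-87 MG cells incubated 40 h with 19.6 kBq/mL 125I-labelled agent; 125I in DNA measured (genomic tips DNA isolation), expressed as mBq 125I/cell.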

Compound	Activity
O=c1[nH]c(=O)n([C@H]2C[C@H](O)[C@@H](COP3(=O)OCc4ccccc4O3)O2)cc1I (stereo in doubt; form 4)	Active

test system: LS174T; assay: Cytotoxicity against human LS 174T cells assessed as incorporation of radioisotope at 185 kBq/mL after 4 hrs by gamma counting; format: functional, cell-based; settings: tested as the 125I-labelled form
Outline: (§1)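 LS 174T cells exposed 4 h to 185 kBq/mL 125I agent, harvested immediately and plated for clonogenic survival (relative to untreated controls); 125I retained in nuclear DNA measured as mBq/cell.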

Compound	Activity
Cc1cccc2c1OP(=O)(OC[C@H]1O[C@@H](n3cc(I)c(=O)[nH]c3=O)C[C@@H]1O)OC2 (stereo in doubt; form 4)	Active
Cc1cccc2c1OP(=O)(OC[C@H]1O[C@@H](n3cc(I)c(=O)[nH]c3=O)C[C@@H]1O)OC2 (stereo in doubt; form 3)	Active

test system: U-87MG ATCC; assay: Cytotoxicity against human U87MG cells at 4.76 kBq/mL assessed as cell survival incubated for 1 hr followed by compound wash out measured after 24 hrs by clonogenic assay; format: functional, cell-based; settings: tested as the 125I-labelled form
Outline: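 U-87 MG cells treated 1 h with 4.76 kBq/mL 125I agent, then plated immediately or grown 24 h in fresh medium before clonogenic assay; surviving fraction relative to untreated control colonies.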

Compound	Activity
CC(C)(C)c1cc(C(C)(C)C)c2c(c1F)COP(=O)(OC[C@H]1O[C@@H](n3cc(I)c(=O)[nH]c3=O)C[C@@H]1F)O2 (stereo in doubt)	inactive

test system: U-87MG ATCC; assay: Cytotoxicity against human U87MG cells assessed as cell death at 18.5 kBq/mL after 8 weeks by clonogenic assay; format: functional, cell-based; settings: tested as the 125I-labelled form
Outline: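 U-87 MG cells treated 24 h with increasing 125I agent concentrations, then grown in fresh medium; colony formation followed up to eight weeks versus vehicle-treated controls.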

Compound	Activity
O=c1[nH]c(=O)n([C@H]2C[C@H](O)[C@@H](COP3(=O)OCc4ccccc4O3)O2)cc1I (stereo in doubt; form 3)	Active
O=c1[nH]c(=O)n([C@H]2C[C@H](O)[C@@H](COP3(=O)OCc4ccccc4O3)O2)cc1I (stereo in doubt; form 4)	Active

test system: not listed separately; assay: Half life of the compound in phosphate buffer at pH 7.3; format: physicochemical; settings: not given

Compound	t1/2 [h]
CC(C)(C)c1cc(C(C)(C)C)c2c(c1F)COP(=O)(OC[C@H]1O[C@@H](n3cc(I)c(=O)[nH]c3=O)C[C@@H]1O)O2 (stereo in doubt; form 1)	47.9
O=c1[nH]c(=O)n([C@H]2C[C@H](OP3(=O)OCc4ccccc4O3)[C@@H](CO)O2)cc1I (stereo in doubt; form 1)	5.3
O=c1[nH]c(=O)n([C@H]2C[C@H](OP3(=O)OCc4ccccc4O3)[C@@H](CO)O2)cc1I (stereo in doubt; form 2)	7.1
CC(C)(C)c1cc(C(C)(C)C)c2c(c1F)COP(=O)(O[C@H]1C[C@H](n3cc(I)c(=O)[nH]c3=O)O[C@@H]1CO)O2 (stereo in doubt; form 1)	15.1
Cc1cccc2c1OP(=O)(O[C@H]1C[C@H](n3cc(I)c(=O)[nH]c3=O)O[C@@H]1CO)OC2 (stereo in doubt; form 1)	12.2
Cc1cccc2c1OP(=O)(O[C@H]1C[C@H](n3cc(I)c(=O)[nH]c3=O)O[C@@H]1CO)OC2 (stereo in doubt; form 2)	14.2
CC(C)(C)c1cc(C(C)(C)C)c2c(c1F)COP(=O)(OC[C@H]1O[C@@H](n3cc([125I])c(=O)[nH]c3=O)C[C@@H]1F)O2 (stereo in doubt; form 2)	51.5

test system: not listed separately; assay: Chemical stability of the compound in phosphate buffer at pH 7.3; format: physicochemical; settings: not given

Compound	K
CC(C)(C)c1cc(C(C)(C)C)c2c(c1F)COP(=O)(OC[C@H]1O[C@@H](n3cc(I)c(=O)[nH]c3=O)C[C@@H]1O)O2 (stereo in doubt; form 1)	2.41 ×10⁻⁴ /min
O=c1[nH]c(=O)n([C@H]2C[C@H](OP3(=O)OCc4ccccc4O3)[C@@H](CO)O2)cc1I (stereo in doubt; form 1)	2.05 ×10⁻³ /min
O=c1[nH]c(=O)n([C@H]2C[C@H](OP3(=O)OCc4ccccc4O3)[C@@H](CO)O2)cc1I (stereo in doubt; form 2)	1.64 ×10⁻³ /min
CC(C)(C)c1cc(C(C)(C)C)c2c(c1F)COP(=O)(O[C@H]1C[C@H](n3cc(I)c(=O)[nH]c3=O)O[C@@H]1CO)O2 (stereo in doubt; form 1)	7.66 ×10⁻⁴ /min
Cc1cccc2c1OP(=O)(O[C@H]1C[C@H](n3cc(I)c(=O)[nH]c3=O)O[C@@H]1CO)OC2 (stereo in doubt; form 1)	9.46 ×10⁻⁴ /min
Cc1cccc2c1OP(=O)(O[C@H]1C[C@H](n3cc(I)c(=O)[nH]c3=O)O[C@@H]1CO)OC2 (stereo in doubt; form 2)	8.13 ×10⁻⁴ /min
CC(C)(C)c1cc(C(C)(C)C)c2c(c1F)COP(=O)(OC[C@H]1O[C@@H](n3cc([125I])c(=O)[nH]c3=O)C[C@@H]1F)O2 (stereo in doubt; form 2)	2.24 ×10⁻⁴ /min

test system: Nucleic Acid; assay: Binding affinity to human U87MG cell DNA at 185 kBq/mL after 120 hrs by gamma counting; format: nucleic-acid assay; settings: U-87MG ATCC, tested as the 125I-labelled form
Outline: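 U-87 MG glioblastoma cells exposed continuously to 185 kBq/mL 125I-labelled agent for 120 h; DNA isolated and DNA-associated 125I counted.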

Compound	Activity
O=c1[nH]c(=O)n([C@H]2C[C@H](O)[C@@H](COP3(=O)OCc4ccccc4O3)O2)cc1I (stereo in doubt; form 4)	Active

test system: LS174T; assay: Cytotoxicity against human LS 174T cells assessed as colony formation at 185 kBq/mL after 4 hrs by clonogenic assay relative to control; format: functional, cell-based; settings: tested as the 125I-labelled form; outline: as §1

Compound	Activity
Cc1cccc2c1OP(=O)(OC[C@H]1O[C@@H](n3cc(I)c(=O)[nH]c3=O)C[C@@H]1O)OC2 (stereo in doubt; form 4)	Active

test system: Nucleic Acid; assay: Binding affinity to human U87MG cell DNA at 27.3 kBq/mL incubated for 24 hrs followed by compound wash out measured after 144 hrs by gamma counting; format: nucleic-acid assay; settings: U-87MG ATCC, tested as the 125I-labelled form
Outline: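 U-87 MG cells treated 24 h with 27.3 kBq/mL 125I-labelled agent, then grown a further 144 h in fresh medium; 125I retained in DNA counted.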

Compound	Activity
O=c1[nH]c(=O)n([C@H]2C[C@H](O)[C@@H](COP3(=O)OCc4ccccc4O3)O2)cc1I (stereo in doubt; form 4)	Active
